Measurements taken from ChEMBL document CHEMBL1130140, “O6-(alkyl/aralkyl)guanosine and 2'-deoxyguanosine derivatives: synthesis and ability to enhance chloroethylnitrosourea antitumor action” (1997).

Experiments:
M4Beu cell line [1] = assay: In vitro cytotoxicity against M4Beu cells when co-administered with 50 uM cystemustine.; type: functional; details: Homo sapiens, read-out: ED50 (the source's name)
In short: (§1)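 M4Beu cells were plated at 200 cells/dish and left to adhere 20 h. They were given compound at 0-400 µM (100 mM DMSO stock) for 4 h at 37 °C, then 50 µM cystemustine for 2 h at 37 °C, then grown 14 days. Methanol-fixed, crystal-violet-stained colonies (>50 cells) were counted. ED50 was read graphically from the concentration plot of survival decrease relative to cystemustine alone. Each dose ran ≥3 times in triplicate.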

M4Beu cell line [2] = assay: In vitro cytotoxicity in M4Beu cells after 4 hr exposure to 300 uM.; type: functional, Homo sapiens
In short: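 Colony-forming assay: M4Beu cells plated at 200 cells/dish, allowed to adhere 20 h, then exposed 4 h at 37 °C to compound at 300 µM (from 100 mM DMSO stock) with no cystemustine step. Medium then replaced, cells grown 14 days, fixed in methanol, stained with crystal violet. Colonies >50 cells counted; survival as percent of untreated control; at least three experiments in triplicate.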

M4Beu cell line [3] = assay: Effective dose of compound associated with cystemustine (50 uM), required to reduce by 50% cell survival rate (M4Beu cells); type: functional; details: Homo sapiens, read-out: ED50 (the source's name); in short: as §1

SMILES	EC50 (M4Beu cell line [1])	Cell survival (M4Beu cell line [2])	EC50 (M4Beu cell line [3])
CC(=O)Nc1nc(OCc2ccc(I)cc2)c2ncn(C3CC(OC(C)=O)C(COC(C)=O)O3)c2n1 (stereo not given)	200 µM		
CC(=O)Nc1nc(OCc2ccc(I)cc2)c2ncn(C3CC(O)C(CO)O3)c2n1 (stereo not given)	269 µM		
CC(=O)Nc1nc(OCc2ccc(Br)cc2)c2ncn([C@H]3C[C@H](O)[C@@H](CO)O3)c2n1	211 µM		
CC(=O)Nc1nc(OC(c2ccccc2)c2ccccc2)c2ncn(C3O[C@H](CO)[C@@H](O)[C@H]3O)c2n1 (stereo not given in full)	400 µM		
Nc1nc(OCc2ccc(I)cc2)c2ncn(C3O[C@H](CO)[C@@H](O)[C@H]3O)c2n1 (stereo not given in full)	122 µM	100%	
CC(=O)Nc1nc(OCc2ccc(Br)cc2)c2ncn(C3OC(COC(C)=O)C(OC(C)=O)C3OC(C)=O)c2n1 (stereo not given)			400 µM
Nc1nc(OCc2ccccc2)c2nc[nH]c2n1 [6-O-BENZYLGUANINE]	2 µM	110%	
CC(=O)Nc1nc(OCc2ccc(Br)cc2)c2ncn(C3CC(OC(C)=O)C(COC(C)=O)O3)c2n1 (stereo not given)	216 µM		
